From paper PMC5088049 (Pharmacogenetics and genomics, 2016)

Key:
Type in all cases: in vitro ADME
AKR1C3 Lys104Asn = AKR1C3 Lys104Asn (Homo sapiens, UniProt P42330, K104N); assay: Kinetics of EXE reduction to 17β-DHE, recombinant AKR1C3 Lys104Asn
AKR1C1 = AKR1C1 (Homo sapiens, UniProt Q04828); assay: Kinetics of EXE reduction to 17β-DHE, recombinant AKR1C1; conditions: wildtype AKR1C1
AKR1C2 Phe46Tyr = target: T1, AKR1C2 Phe46Tyr (Homo sapiens, UniProt P52895, F46Y); assay: Kinetics of EXE reduction to 17β-DHE, recombinant AKR1C2 Phe46Tyr; conditions: VMAX/KM
T1 sequence (P52895 1-323 F46Y): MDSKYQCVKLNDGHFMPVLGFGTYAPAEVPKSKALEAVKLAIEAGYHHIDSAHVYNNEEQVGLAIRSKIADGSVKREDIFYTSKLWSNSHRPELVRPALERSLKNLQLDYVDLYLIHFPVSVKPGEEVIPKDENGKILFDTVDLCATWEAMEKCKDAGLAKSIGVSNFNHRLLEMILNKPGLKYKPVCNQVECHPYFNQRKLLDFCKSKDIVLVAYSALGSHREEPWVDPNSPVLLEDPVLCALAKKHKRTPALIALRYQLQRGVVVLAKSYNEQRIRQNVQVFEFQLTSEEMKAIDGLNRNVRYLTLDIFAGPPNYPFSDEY

AKR1C3 [1] = target: T2, AKR1C3 (Homo sapiens, UniProt P42330); assay: Kinetics of EXE reduction to 17β-DHE, recombinant AKR1C3
T2 sequence (P42330 whole entry): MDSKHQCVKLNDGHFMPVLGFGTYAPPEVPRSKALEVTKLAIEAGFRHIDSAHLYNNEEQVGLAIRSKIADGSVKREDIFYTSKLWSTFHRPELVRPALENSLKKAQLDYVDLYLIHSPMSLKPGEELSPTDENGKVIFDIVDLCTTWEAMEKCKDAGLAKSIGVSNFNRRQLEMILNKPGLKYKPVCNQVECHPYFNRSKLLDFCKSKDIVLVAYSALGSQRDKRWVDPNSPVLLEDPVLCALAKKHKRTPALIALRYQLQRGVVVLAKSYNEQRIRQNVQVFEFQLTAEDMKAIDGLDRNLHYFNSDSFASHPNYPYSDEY

AKR1C4 Gly135Glu = target: T3, AKR1C4 Gly135Glu (Homo sapiens, UniProt P17516, G135E); assay: Kinetics of EXE reduction to 17β-DHE, recombinant AKR1C4 Gly135Glu; conditions: for VMAX: normalized to enzyme purity
T3 sequence (P17516 1-323 G135E): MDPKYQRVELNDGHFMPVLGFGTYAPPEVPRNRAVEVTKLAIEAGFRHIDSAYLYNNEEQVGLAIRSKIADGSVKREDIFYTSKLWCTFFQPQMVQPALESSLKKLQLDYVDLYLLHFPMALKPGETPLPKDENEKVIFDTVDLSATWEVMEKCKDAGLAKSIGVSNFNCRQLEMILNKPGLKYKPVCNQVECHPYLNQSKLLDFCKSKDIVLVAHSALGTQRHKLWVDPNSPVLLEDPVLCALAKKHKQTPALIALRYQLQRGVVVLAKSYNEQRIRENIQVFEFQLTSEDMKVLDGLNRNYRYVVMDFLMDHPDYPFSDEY

AKR1C3 Glu77Gly = AKR1C3 Glu77Gly (Homo sapiens, UniProt P42330, E77G); assay: Kinetics of EXE reduction to 17β-DHE, recombinant AKR1C3 Glu77Gly; conditions: for VMAX: normalized to enzyme purity
Sequence of AKR1C3 Glu77Gly (P42330 whole entry E77G): as the sequence (P42330 whole entry) above, with E77G counted along it

CBR1 = target: T4, CBR1 (Homo sapiens, UniProt P16152); assay: Metabolite identification, overnight incubation with recombinant CBR1; conditions: 200 µM EXE, 18-h incubation, 1.5 µg recombinant CBR1
T4 sequence (P16152 1-277): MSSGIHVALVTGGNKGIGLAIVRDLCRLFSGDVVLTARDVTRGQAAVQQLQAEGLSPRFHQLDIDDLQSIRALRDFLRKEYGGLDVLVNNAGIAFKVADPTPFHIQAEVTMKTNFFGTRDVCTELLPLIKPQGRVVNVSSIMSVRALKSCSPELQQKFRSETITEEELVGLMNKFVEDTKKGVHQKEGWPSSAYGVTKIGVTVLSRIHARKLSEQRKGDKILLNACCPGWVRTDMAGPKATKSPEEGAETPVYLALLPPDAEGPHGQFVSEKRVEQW
How it was run: (§1)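 Wildtype enzyme was His-tagged, expressed in E. coli BL21 (IPTG induction), Ni-NTA purified and dialysed against PBS. It was stopped with ice-cold acetonitrile and centrifuged. UPLC/ESI+ full scan (m/z 100–450) was followed by targeted MS/MS transitions. Retention times were matched to synthetic 17α/17β-dihydro standards.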

[2] = Metabolite identification, overnight incubation with pooled human liver cytosol; conditions: 200 µM EXE, 18-h incubation, 7.5 µg pooled human liver cytosol, PBS pH 7.4, 37°C, NADPH regeneration system
[3] = Kinetics of EXE reduction to 17β-DHE, pooled human liver cytosol
AKR1C3 Arg258Cys = AKR1C3 Arg258Cys (Homo sapiens, UniProt P42330, R258C); assay: Kinetics of EXE reduction to 17β-DHE, recombinant AKR1C3 Arg258Cys
Sequence of AKR1C3 Arg258Cys (P42330 whole entry R258C): as the sequence (P42330 whole entry) above, with R258C counted along it

AKR1C2 [4] = target: T5, AKR1C2 (Homo sapiens, UniProt P52895); assay: Kinetics of EXE reduction to 17β-DHE, recombinant AKR1C2; conditions: wildtype AKR1C2
T5 sequence (P52895 whole entry): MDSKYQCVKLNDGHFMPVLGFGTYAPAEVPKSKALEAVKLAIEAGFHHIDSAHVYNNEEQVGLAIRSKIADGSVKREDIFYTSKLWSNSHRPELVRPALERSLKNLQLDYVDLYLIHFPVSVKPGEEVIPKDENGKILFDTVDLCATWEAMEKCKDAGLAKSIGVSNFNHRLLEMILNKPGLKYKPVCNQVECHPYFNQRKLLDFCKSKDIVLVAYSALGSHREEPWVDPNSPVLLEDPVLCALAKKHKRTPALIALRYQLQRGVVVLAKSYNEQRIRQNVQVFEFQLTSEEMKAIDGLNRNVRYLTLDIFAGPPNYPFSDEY

AKR1C2 [5] = target: T5, AKR1C2; assay: Metabolite identification, overnight incubation with recombinant AKR1C2; conditions: 200 µM EXE, 18-h incubation, 1.5 µg recombinant AKR1C2
How it was run: as §1

AKR1C3 [6] = target: T2, AKR1C3; assay: Metabolite identification, overnight incubation with recombinant AKR1C3; conditions: 200 µM EXE, 18-h incubation, 1.5 µg recombinant AKR1C3
How it was run: as §1

AKR1C3 Pro180Ser = AKR1C3 Pro180Ser (Homo sapiens, UniProt P42330, P180S); assay: Kinetics of EXE reduction to 17β-DHE, recombinant AKR1C3 Pro180Ser
Sequence of AKR1C3 Pro180Ser (P42330 whole entry P180S): as the sequence (P42330 whole entry) above, with P180S counted along it

Sequence of AKR1C3 Lys104Asn (P42330 whole entry K104N): as the sequence (P42330 whole entry) above, with K104N counted along it
Sequence of AKR1C1 (Q04828 whole entry): as the sequence (P52895 whole entry) above, with V38T, H47R, V54L, S87C, M151V, H170R, L172Q counted along it

Structure (SMILES): C=C1C[C@@H]2[C@H](CC[C@]3(C)C(=O)CC[C@@H]23)[C@@]2(C)C=CC(=O)C=C12 [exemestane, 6-methylenandrosa-1,4-diene-3-17-dione]
- Km (AKR1C3 Lys104Asn; AKR1C3 Lys104Asn (rs12387), 17β-DHE formation): 16.8 ± 1 µM
- CLINT (AKR1C3 Lys104Asn; AKR1C3 Lys104Asn, VMAX/KM): 0.38 nL/min/mg
- VMAX (AKR1C3 Lys104Asn; AKR1C3 Lys104Asn, normalized to enzyme purity): 6.4 ± 0.3 picomoles·min^−1·mg^−1
- CLINT (AKR1C1; VMAX/KM): 2.0 nL/min/mg
- VMAX (AKR1C1; normalized to enzyme purity): 71.1 ± 1.5 picomoles·min^−1·mg^−1
- CLINT (AKR1C2 Phe46Tyr): 7.8 nL/min/mg
- VMAX of AKR1C3 relative to AKR1C4 (AKR1C3 [1]; higher than AKR1C4): 36 fold
- Km (AKR1C3 [1]; wildtype AKR1C3, 17β-DHE formation): 12.3 ± 1.1 µM
- CLINT (AKR1C3 [1]; wildtype AKR1C3, VMAX/KM): 6.8 nL/min/mg
- VMAX (AKR1C3 [1]; wildtype AKR1C3, normalized to enzyme purity): 83.3 ± 15.4 picomoles·min^−1·mg^−1
- Km (AKR1C4 Gly135Glu; AKR1C4 Gly135Glu (rs11253043), 17β-DHE formation): 311 ± 75.7 µM
- CLINT (AKR1C4 Gly135Glu; AKR1C4 Gly135Glu, VMAX/KM): 0.06 nL/min/mg
- VMAX (AKR1C4 Gly135Glu; AKR1C4 Gly135Glu): 19.1 ± 4.2 picomoles·min^−1·mg^−1
- VMAX (AKR1C4 Gly135Glu; AKR1C4 Gly135Glu, listed as EXE): 19.1 ± 4.2 picomoles·min^−1·mg^−1
- VMAX of AKR1C4 Gly135Glu relative to wildtype (AKR1C4 Gly135Glu; faster than wildtype AKR1C4): 8 fold
- Km (AKR1C3 Glu77Gly; AKR1C3 Glu77Gly (rs11551177), 17β-DHE formation): 13.9 ± 2.2 µM
- CLINT (AKR1C3 Glu77Gly; AKR1C3 Glu77Gly, VMAX/KM): 0.14 nL/min/mg
- VMAX (AKR1C3 Glu77Gly; AKR1C3 Glu77Gly): 1.9 ± 0.2 picomoles·min^−1·mg^−1
- VMAX (AKR1C3 Glu77Gly; AKR1C3 Glu77Gly, listed as EXE): 1.9 ± 0.2 picomoles·min^−1·mg^−1
- metabolites formed (CBR1): both stereoisomers of DHE
- metabolite formed [2]: 17β-DHE although a lesser amount of 17α-DHE was detected as well
- maximum rate of 17β-DHE formation (VMAX) ([3]; 5 µg pooled HLC, 90-min incubation, EXE 0.5–400 µM): 21 ± 4.8 pmol/min/mg
- Km at 90 min ([3]; human, pooled human liver cytosol, pH 7.4): 55.7 ± 1.9 µM
- Km (AKR1C3 Arg258Cys; AKR1C3 Arg258Cys (rs62621365), 17β-DHE formation): 75.8 ± 19.9 µM
- CLINT (AKR1C3 Arg258Cys; AKR1C3 Arg258Cys, VMAX/KM): 0.03 nL/min/mg
- VMAX (AKR1C3 Arg258Cys; AKR1C3 Arg258Cys, normalized to enzyme purity): 2.3 ± 0.1 picomoles·min^−1·mg^−1
- affinity for EXE of AKR1C3 Arg258Cys relative to wildtype (AKR1C3 Arg258Cys; lower affinity (KM) than wildtype AKR1C3): roughly 6 fold
- CLINT (AKR1C2 [4]; VMAX/KM): 5.1 nL/min/mg
- VMAX (AKR1C2 [4]; normalized to enzyme purity): 84.2 ± 15.6 picomoles·min^−1·mg^−1
- metabolites formed (AKR1C2 [5]): only 17β-DHE formation
- metabolites formed (AKR1C3 [6]): only 17β-DHE formation
- Km (AKR1C3 Pro180Ser; AKR1C3 Pro180Ser (rs34186955), 17β-DHE formation): 11.2 ± 3.1 µM
- CLINT (AKR1C3 Pro180Ser; AKR1C3 Pro180Ser, VMAX/KM): 0.32 nL/min/mg
- VMAX (AKR1C3 Pro180Ser; AKR1C3 Pro180Ser, normalized to enzyme purity): 3.6 ± 0.6 picomoles·min^−1·mg^−1
